Laboratory results from PMC11865470 (Communications Biology, 2025).
Entries after “also recorded” stand apart in the source; their conditions may differ.

How the values were obtained:
mOtop1/R554A = molecular target: T1, mOtop1/R554A (Mus musculus, UniProt Q80VM9, R554A); assay: patch-clamp, mOtop1 mutant; format: cell-based; conditions: for effect of mutating R554 on the compound's action on Otop1: Fig 5I, J
T1 sequence (Q80VM9 1-600 R554A): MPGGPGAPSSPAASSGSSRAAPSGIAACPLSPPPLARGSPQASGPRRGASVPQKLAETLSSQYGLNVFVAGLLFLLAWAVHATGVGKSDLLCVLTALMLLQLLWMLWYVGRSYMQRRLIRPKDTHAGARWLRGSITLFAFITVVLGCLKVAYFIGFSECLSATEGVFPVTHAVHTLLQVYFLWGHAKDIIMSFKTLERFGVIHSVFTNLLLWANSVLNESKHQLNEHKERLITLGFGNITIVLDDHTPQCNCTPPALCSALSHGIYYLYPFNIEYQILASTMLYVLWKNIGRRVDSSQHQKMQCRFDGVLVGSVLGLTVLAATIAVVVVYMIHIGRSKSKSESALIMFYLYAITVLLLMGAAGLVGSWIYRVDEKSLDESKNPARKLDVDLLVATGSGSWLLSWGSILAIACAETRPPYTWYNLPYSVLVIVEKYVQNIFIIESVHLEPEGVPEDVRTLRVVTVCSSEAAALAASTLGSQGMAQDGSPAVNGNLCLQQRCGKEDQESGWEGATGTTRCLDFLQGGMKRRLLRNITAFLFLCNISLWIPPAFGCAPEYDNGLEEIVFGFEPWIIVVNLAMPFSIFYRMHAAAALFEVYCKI

KV7.1 = assay: whole-cell patch-clamp, off-target channel, 10 μM compound; format: cell-based, Homo sapiens; conditions: for sensitivity of channel to compound: vs 0.1% DMSO
How it was run: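 KV channels in transiently transfected HEK293T cells, whole-cell. Pipette (mM): 140 KCl, 2.5 MgCl2, 11 EGTA, 10 HEPES, pH 7.4. Bath (mM): 145 NaCl, 2.8 KCl, 2 CaCl2, 1 MgCl2, 10 glucose, 10 HEPES, pH 7.4. 0.1% DMSO bath applied, then 10 μM test compound. DMSO vs compound inhibition ratio compared by unpaired t-test, n = 5.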

CaV1.2 = CaV1.2 (Mus musculus, UniProt Q01815); assay: whole-cell patch-clamp, off-target channel, 10 μM compound; format: cell-based; conditions: for sensitivity of channel to compound: vs 0.1% DMSO
Sequence of CaV1.2 (Q01815 whole entry): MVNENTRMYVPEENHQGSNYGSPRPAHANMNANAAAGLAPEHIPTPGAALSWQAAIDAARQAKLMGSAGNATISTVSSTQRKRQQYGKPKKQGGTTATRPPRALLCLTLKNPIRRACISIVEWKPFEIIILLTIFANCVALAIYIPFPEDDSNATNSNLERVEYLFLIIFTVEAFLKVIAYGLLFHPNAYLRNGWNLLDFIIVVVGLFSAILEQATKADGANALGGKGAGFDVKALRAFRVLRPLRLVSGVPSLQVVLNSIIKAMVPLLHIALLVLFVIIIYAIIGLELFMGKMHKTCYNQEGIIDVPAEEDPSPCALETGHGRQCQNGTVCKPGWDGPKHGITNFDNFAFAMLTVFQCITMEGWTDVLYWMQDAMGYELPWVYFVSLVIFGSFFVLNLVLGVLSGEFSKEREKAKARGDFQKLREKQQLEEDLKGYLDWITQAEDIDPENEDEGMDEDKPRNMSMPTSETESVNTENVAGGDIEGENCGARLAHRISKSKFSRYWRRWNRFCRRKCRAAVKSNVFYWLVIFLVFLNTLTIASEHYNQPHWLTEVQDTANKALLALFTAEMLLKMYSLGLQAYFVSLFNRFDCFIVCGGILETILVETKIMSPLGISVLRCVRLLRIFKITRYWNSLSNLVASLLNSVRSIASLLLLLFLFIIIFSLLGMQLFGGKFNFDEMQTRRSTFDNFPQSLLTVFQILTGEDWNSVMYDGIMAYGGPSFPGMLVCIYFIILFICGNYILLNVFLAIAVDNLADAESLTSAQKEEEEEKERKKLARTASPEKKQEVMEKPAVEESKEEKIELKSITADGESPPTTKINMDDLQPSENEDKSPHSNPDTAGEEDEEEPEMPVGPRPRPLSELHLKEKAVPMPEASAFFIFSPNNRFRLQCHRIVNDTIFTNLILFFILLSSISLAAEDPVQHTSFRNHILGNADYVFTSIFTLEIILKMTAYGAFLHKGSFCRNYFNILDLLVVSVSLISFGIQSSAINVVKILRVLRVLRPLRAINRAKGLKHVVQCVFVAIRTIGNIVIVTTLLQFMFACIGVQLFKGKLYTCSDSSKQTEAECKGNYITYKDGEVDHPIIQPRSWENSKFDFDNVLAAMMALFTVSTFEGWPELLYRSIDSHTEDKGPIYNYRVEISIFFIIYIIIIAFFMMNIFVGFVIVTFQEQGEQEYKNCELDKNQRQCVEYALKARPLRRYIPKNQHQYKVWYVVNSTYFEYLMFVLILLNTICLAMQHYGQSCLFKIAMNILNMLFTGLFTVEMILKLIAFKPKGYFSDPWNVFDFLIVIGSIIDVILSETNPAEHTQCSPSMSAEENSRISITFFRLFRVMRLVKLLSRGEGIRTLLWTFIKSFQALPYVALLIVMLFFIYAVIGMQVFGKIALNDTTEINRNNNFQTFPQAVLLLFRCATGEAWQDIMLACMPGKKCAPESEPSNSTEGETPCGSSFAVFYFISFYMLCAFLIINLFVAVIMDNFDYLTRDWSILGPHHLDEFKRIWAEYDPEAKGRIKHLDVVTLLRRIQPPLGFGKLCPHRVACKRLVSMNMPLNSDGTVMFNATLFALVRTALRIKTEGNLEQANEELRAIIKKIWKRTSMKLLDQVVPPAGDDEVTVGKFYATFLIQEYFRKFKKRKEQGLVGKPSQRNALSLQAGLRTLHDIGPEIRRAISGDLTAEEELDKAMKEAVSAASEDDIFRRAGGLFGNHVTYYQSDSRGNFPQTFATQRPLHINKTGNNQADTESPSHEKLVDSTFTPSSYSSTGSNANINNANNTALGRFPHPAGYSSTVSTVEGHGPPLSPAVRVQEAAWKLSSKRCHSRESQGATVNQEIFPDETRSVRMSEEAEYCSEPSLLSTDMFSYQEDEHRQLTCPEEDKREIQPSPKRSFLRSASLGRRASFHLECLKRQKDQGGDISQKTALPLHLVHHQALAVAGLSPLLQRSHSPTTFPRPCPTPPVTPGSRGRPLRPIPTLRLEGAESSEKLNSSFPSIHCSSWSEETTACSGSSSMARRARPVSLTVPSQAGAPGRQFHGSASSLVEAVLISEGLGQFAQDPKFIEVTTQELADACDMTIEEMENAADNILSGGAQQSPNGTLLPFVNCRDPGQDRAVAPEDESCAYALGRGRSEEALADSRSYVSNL
How it was run: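 CaV channels in transfected HEK293T cells, whole-cell. Pipette (mM): 120 CsMeSO3, 2 Mg-ATP, 11 EGTA, 10 HEPES, pH 7.4. Bath (mM): 138 NaCl, 5.6 KCl, 2.6 CaCl2, 20 TEA-Cl, 5 glucose, 5 HEPES, pH 7.4. 0.1% DMSO bath applied before 10 μM test compound. Inhibition ratios compared by unpaired t-test, n = 5.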

HV1 = molecular target: T2, HV1 (Homo sapiens, UniProt Q96D96); assay: whole-cell patch-clamp, off-target channel, 10 μM compound; format: cell-based; conditions: vs 0.1% DMSO
T2 sequence (Q96D96 1-273): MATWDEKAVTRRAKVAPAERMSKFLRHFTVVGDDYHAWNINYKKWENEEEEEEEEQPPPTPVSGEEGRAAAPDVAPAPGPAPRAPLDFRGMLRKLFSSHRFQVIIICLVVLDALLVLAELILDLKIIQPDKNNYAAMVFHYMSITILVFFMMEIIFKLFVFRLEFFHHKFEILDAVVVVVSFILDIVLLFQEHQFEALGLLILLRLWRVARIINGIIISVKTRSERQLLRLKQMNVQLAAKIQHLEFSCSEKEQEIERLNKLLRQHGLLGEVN
How it was run: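 HV1 in transfected HEK293T cells, whole-cell. Pipette (mM): 120 CsCl, 100 MES, pH 5.5. Bath (mM): 150 NaCl, 5 KCl, 1 MgCl2, 2 CaCl2, 10 glucose, 100 HEPES, pH 7.2. Bath with 0.1% DMSO applied before 10 μM test compound. Inhibition ratios compared by unpaired t-test, n = 5.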

PAC = PAC (Homo sapiens, UniProt Q9H813); assay: whole-cell patch-clamp, off-target channel, 10 μM compound; format: cell-based; conditions: vs 0.1% DMSO
Sequence of PAC (Q9H813 whole entry): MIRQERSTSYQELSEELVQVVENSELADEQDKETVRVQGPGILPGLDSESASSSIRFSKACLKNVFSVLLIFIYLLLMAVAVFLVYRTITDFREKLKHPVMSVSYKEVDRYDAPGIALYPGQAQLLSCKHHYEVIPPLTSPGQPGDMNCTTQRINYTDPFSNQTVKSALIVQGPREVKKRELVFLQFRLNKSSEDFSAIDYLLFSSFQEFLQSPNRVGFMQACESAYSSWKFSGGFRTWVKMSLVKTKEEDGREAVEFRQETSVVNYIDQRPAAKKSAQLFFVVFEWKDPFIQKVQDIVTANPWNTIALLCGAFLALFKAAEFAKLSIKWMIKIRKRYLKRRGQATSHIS
How it was run: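 PAC in transfected HEK293T cells, whole-cell. Pipette (mM): 135 CsCl, 1 MgCl2, 2 CaCl2, 10 HEPES, 5 EGTA, 4 Mg-ATP, pH 7.2. NaCl-based bath buffered with 10 mM HEPES (pH 7.3) or 5 mM Na3-citrate (pH 5.5). 0.1% DMSO bath applied before 10 μM test compound. Inhibition ratios compared by unpaired t-test, n = 5.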

Kir1.1 = molecular target: T3, Kir1.1 (Homo sapiens, UniProt P48048); assay: whole-cell patch-clamp, off-target channel, 10 μM compound; format: cell-based; conditions: vs 0.1% DMSO
T3 sequence (P48048 1-391): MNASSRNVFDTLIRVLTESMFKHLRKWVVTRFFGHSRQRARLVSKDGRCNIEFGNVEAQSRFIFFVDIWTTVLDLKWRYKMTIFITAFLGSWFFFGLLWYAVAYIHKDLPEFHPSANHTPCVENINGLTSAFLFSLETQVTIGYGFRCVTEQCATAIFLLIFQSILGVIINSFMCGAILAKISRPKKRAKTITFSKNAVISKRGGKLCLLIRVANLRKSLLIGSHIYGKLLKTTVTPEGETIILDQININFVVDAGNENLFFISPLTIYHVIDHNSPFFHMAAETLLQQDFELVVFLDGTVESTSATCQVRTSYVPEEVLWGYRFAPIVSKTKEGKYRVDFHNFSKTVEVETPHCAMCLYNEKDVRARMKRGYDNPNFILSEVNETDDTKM
How it was run: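 Kir channels in transfected HEK293T cells, whole-cell. Pipette (mM): 135 KCl, 2 MgCl2, 10 HEPES, 1 EGTA, 4 Na2-ATP, pH 7.3. Bath (mM): 135 NaCl, 5 KCl, 1.5 CaCl2, 1 MgCl2, 10 HEPES, 10 glucose, pH 7.4. 0.1% DMSO bath applied before 10 μM test compound. Inhibition ratios compared by unpaired t-test, n = 5.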

Row | effect of mutating R554 on the compound's action on Otop1 (mOtop1/R554A) | sensitivity of channel to compound (HV1) | sensitivity of channel to compound (PAC) | sensitivity of channel to compound (Kir1.1) | response of mutant to MFaN (mOtop1/R554A; pHs of 4.5, 5.0, and 6.0) | SMILES | sensitivity of channel to compound (KV7.1) | sensitivity of channel to compound (CaV1.2) | inhibition ratio (KV7.1) | inhibition ratio (CaV1.2) | response of mutant to MFaN (mOtop1/R554A; 10 μM, pH 5.5)
1 | only partially reduced | completely resistant | completely resistant | completely resistant |  | Cc1cc(NC(=O)c2ccc(Br)o2)ccc1NC(=O)c1ccco1 [B2FAMP, 5-Bromo-N-[4-(2-furoylamino)-3-methylphenyl]-2-furamide] | completely resistant | completely resistant |  |  | 
2 | did not affect | completely resistant | completely resistant | completely resistant |  | CC(C)c1noc2ncc(C(=O)c3ccccc3O)cc12 [HIMOP, (2-hydroxyphenyl)-(3-propan-2-yl-5-isoxazolo[5,4-b]pyridinyl)methanone] |  |  | 16.4% | 15.6% | 
3 |  | completely resistant | completely resistant | completely resistant | completely unresponsive | Cc1ccc(C(=O)Nc2ccc3ccccc3c2)o1 [MFaN, 5-methyl-N-2-naphthyl-2-furamide] | completely resistant | completely resistant |  |  | entirely unresponsive; also recorded: completely abolished
